Laboratory results as given in PubChem BioAssay.
The source made the active and inactive calls.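 The calls were made as follows, unless noted: active = mean duplicate activation above the buffer control mean plus 5 SD of those controls; inactive = the rest.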

How the values were obtained:
[1] = nonspecific flux increase, KCNQ1-free cells – parental CHO cells, counter-screen for KCNQ1 potentiator project (AID 493006;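 active = duplicate-averaged activation above buffer control mean plus 5 SD of those controls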); settings: parental CHO-K1 cells, FluxOR thallium flux, at 10 µM; hits give high values
Procedure, shortened: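 Material: untransfected host CHO-K1 cells with FluxOR thallium dye. Timing: overnight 37 °C plating, 90 min RT dye, 20 min compound. Detection: kinetic FluxOR fluorescence, 10 s baseline, 110 s after stimulus. Read-out basis: max-minus-min fluorescence over baseline, percent of buffer-to-R-L3 span. Replicates: duplicate wells per compound, percent values averaged.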

[2] = target: Potassium voltage-gated channel subfamily KQT member 1 (Homo sapiens) (UniProt P51787); test: enhancement of KCNQ1 channel thallium flux – FluxOR thallium flux, CHO cells, duplicates, confirmation (AID 493007;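 active = potentiation averaged over duplicate wells exceeding buffer-only control mean by more than 3 SD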;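 as to outcome: cells depolarized by a potassium plus thallium sulfate stimulus after compound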); settings: KCNQ1 cell line, FluxOR thallium flux fluorescence, at 10 µM; hits give high values, % of reference activator effect, buffer zero
Sequence of Potassium voltage-gated channel subfamily KQT member 1 (Homo sapiens) (P51787 whole entry, looked up): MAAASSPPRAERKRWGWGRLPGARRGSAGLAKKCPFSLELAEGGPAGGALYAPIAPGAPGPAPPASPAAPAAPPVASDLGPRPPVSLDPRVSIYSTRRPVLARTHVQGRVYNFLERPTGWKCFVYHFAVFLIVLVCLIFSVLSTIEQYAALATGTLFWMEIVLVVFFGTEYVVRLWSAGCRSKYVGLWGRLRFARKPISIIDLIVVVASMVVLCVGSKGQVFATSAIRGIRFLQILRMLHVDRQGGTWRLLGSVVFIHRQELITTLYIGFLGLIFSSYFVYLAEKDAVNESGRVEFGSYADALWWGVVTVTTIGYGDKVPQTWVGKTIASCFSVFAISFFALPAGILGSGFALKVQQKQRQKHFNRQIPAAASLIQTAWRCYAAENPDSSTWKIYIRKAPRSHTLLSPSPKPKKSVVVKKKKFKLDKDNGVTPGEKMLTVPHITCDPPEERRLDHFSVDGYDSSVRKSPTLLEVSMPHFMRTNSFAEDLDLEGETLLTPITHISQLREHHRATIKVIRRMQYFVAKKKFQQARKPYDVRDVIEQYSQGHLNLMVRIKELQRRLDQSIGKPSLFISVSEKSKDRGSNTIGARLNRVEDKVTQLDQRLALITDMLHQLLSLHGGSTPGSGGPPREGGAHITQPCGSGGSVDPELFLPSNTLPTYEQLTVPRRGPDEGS
Procedure, shortened: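 Test system – KCNQ1-expressing CHO cell line · Incubation – FluxOR dye loading 90 min, compound exposure 20 min, room temperature · Detection – FluxOR Tl+ flux fluorescence, 10 s baseline plus 110 s recording · Controls – buffer-only wells as 0% and R-L3 activator as 100%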

[3] = target: Potassium voltage-gated channel subfamily KQT member 2 (Rattus norvegicus) (UniProt O88943); test: KCNQ2 thallium flux enhancement – KCNQ2-CHO-K1 cells, selectivity assay for KCNQ1 potentiator project (AID 493009;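 active = mean duplicate potentiation above the buffer control mean plus 5 SD of buffer wells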;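 also: assay conditions were tuned for KCNQ1 rather than KCNQ2 modulators; signal is max minus min fluorescence divided by baseline after thallium stimulus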); settings: FluxOR thallium flux fluorescence, at 10 µM; hits give high values, scaled: buffer 0, activator control 100
Sequence of Potassium voltage-gated channel subfamily KQT member 2 (Rattus norvegicus) (O88943 whole entry, looked up): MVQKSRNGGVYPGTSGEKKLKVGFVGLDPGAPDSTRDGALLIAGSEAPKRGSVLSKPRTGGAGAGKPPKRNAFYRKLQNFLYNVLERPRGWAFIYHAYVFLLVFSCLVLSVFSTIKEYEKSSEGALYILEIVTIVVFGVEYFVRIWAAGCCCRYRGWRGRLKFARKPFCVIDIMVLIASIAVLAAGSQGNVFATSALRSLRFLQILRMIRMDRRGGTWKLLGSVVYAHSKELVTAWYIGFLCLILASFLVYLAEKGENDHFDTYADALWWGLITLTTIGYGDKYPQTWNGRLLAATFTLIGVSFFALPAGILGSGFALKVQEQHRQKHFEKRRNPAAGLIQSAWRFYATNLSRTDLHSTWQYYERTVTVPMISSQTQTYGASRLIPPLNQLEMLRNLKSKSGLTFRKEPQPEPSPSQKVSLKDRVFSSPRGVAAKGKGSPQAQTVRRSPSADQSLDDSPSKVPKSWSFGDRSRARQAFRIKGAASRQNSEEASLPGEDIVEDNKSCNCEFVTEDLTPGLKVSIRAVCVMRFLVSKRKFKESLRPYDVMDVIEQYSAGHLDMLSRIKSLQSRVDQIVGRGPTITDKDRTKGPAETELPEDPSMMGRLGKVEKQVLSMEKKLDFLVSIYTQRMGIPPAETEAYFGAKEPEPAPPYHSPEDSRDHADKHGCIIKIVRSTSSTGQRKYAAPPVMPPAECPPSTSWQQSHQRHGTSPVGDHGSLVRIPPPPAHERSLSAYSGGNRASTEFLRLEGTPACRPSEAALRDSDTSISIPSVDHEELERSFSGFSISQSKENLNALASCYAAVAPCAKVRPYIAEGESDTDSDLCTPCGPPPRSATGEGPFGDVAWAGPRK

[4] = target: Potassium voltage-gated channel subfamily KQT member 1 (Homo sapiens) (UniProt P51787); test: KCNQ1 activators by electrophysiology – IonWorks patch clamp, KCNQ1-CHO cells, orthogonal assay for KCNQ1 potentiator project, confirmation (AID 493184;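 active = current rise at least 3 SD above the untreated control mean in each of two repeat wells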;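 as to current potentiation: percent change of the same well's current before compound addition so 0% = no change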); settings: automated patch clamp current, at 10 µM; hits give high values
Procedure, shortened: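 Read-out: Percent current increase versus pre-compound level | Assay system: CHO cells carrying KCNQ1 | Measured by: Automated perforated-patch electrophysiology | Medium: External bath solution at pH 7.4 | Dosing: One dose, 10 µM final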

[5] = target: Potassium voltage-gated channel subfamily E member 1 (Homo sapiens) + Potassium voltage-gated channel subfamily KQT member 1 (Homo sapiens) (UniProt P15382+P51787); test: KCNQ1-E1 channel activation – thallium flux, CHO-K1 KCNQ1/E1 cells, selectivity assay for KCNQ1 potentiator project, confirmation (AID 493186); settings: FluxOR thallium flux, at 10 µM; hits give high values
Sequence of Potassium voltage-gated channel subfamily E member 1 (Homo sapiens) + Potassium voltage-gated channel subfamily KQT member 1 (Homo sapiens) (P51787 whole entry, looked up): as the sequence (P51787 whole entry, looked up) above
Procedure, shortened: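 Test system: CHO-K1 cells with KCNQ1/E1; dosing: one test concentration; signal: FluxOR Tl+ flux fluorescence, kinetic read; incubation: 90-min dye loading then 20-min compound exposure, both at room temperature; read-out basis: percent of R-L3 effect over buffer; replication: duplicate wells per compound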

CCCCOc1cccc(C(=O)NC(=S)Nc2cccnc2)c1
inactive: outcome [1] | outcome [2] | outcome [4] | outcome [5]
active: potentiation [3] 143%

CN1CCN(C(c2ccc(Cl)cc2)c2cc(Cl)c3cccnc3c2O)CC1 (stereo not given)
inactive: outcome [1] | outcome [2] | outcome [3] | outcome [4] | outcome [5]

Cc1cc(-c2cccnc2)c(C#N)c(SCC#N)n1
inactive: outcome [1] | outcome [2] | outcome [3] | outcome [4] | outcome [5]

Oc1c(N=NC(=S)Nc2ccccc2F)c2ccccc2n1Cc1ccc(Cl)cc1
inactive: outcome [1] | outcome [2] | outcome [3] | outcome [4] | outcome [5]

Cc1cc(C(=O)NCc2ccc(S(N)(=O)=O)cc2)ccc1[N+](=O)[O-]
inactive: outcome [1] | outcome [2] | outcome [3] | outcome [4] | outcome [5]

CC1CN(c2nc3ccccc3nc2C(C#N)C(=O)NCc2ccc3c(c2)OCO3)CC(C)O1 (stereo not given)
inactive: outcome [1] | outcome [3] | outcome [4] | outcome [5]
active: potentiation [2] 26%

CCCN(CCC)Cc1c(C(=O)N/N=C/C(C)=C\c2ccco2)nnn1-c1nonc1N
inactive: outcome [1] | outcome [2] | outcome [3] | outcome [4] | outcome [5]

Cc1[nH][nH]c(=O)c1C(c1ccc(-c2ccc(Cl)c(Cl)c2)o1)c1c(C)[nH][nH]c1=O
active: potentiation [2] 30%
inactive: outcome [1] | outcome [3] | outcome [4] | outcome [5]

S=C(NN=C1CCCCCC1)Nc1ccc(Cl)cc1
inactive: outcome [1] | outcome [2] | outcome [3] | outcome [4] | outcome [5]

CCNc1nc(NCC)nc(C(=O)OCCO)n1
inactive: outcome [1] | outcome [2] | outcome [3] | outcome [4] | outcome [5]

Cn1nnc(NC(=O)C(c2ccccc2)c2ccccc2)n1
inactive: outcome [1] | outcome [2] | outcome [3] | outcome [4] | outcome [5]

Cc1cccc(NC(=S)c2nc3ccccc3s2)c1
inactive: outcome [1] | outcome [4] | outcome [5]
active: potentiation [2] 146% | potentiation [3] 219%

O=C(NC(=S)Nc1ccc(CN2CCOCC2)cc1)c1ccc(-c2cccc(Cl)c2)o1
active: potentiation [2] 64% | potentiation [3] 144%
inactive: outcome [1] | outcome [4] | outcome [5]

Cn1c(=O)cc(NCc2ccccc2)[nH]c1=O
inactive: outcome [1] | outcome [2] | outcome [3] | outcome [4] | outcome [5]

O=C(NC1=NCCS1)c1ccc(N2CCCC2=O)cc1
inactive: outcome [1] | outcome [3] | outcome [4] | outcome [5]
active: potentiation [2] 28.5%

Cc1ccc(S(=O)(=O)Nc2cccc3ncccc23)s1
active: potentiation [2] 19.5% | potentiation [3] 168%
inactive: outcome [1] | outcome [4] | outcome [5]

C/C(=N\Nc1nc2ccccc2s1)c1ccc(Br)s1
inactive: outcome [1] | outcome [2] | outcome [3] | outcome [4] | outcome [5]

Cc1c(-c2nc(-c3ccncc3)no2)cccc1[N+](=O)[O-]
inactive: outcome [1] | outcome [3] | outcome [4] | outcome [5]
active: potentiation [2] 20%

O=C(N/N=C/c1ccc2cccc(OCc3ccccc3)c2n1)c1ccc(Br)cc1
inactive: outcome [1] | outcome [3] | outcome [4] | outcome [5]
active: potentiation [2] 23%

O=C(Nc1ccc(Cl)cc1C(F)(F)F)C(Sc1cccc[n+]1[O-])c1ccccc1 (stereo not given)
inactive: outcome [1] | outcome [2] | outcome [3] | outcome [4] | outcome [5]

CC(Sc1cccc[n+]1[O-])c1ccccc1 (stereo not given)
inactive: outcome [1] | outcome [2] | outcome [3] | outcome [4] | outcome [5]

Cc1ccc(O)c(NC(=S)NC(=O)Cc2ccc(Cl)cc2)c1
active: potentiation [2] 38% | potentiation [3] 154%
inactive: outcome [1] | outcome [4] | outcome [5]

CCOC(=O)N1CCN(C(=S)NC(=O)c2ccc(F)c(F)c2)CC1
inactive: outcome [1] | outcome [2] | outcome [3] | outcome [4] | outcome [5]

COC(=O)N/N=C/c1cc(C)n(-c2ccc(Br)cc2)c1C
inactive: outcome [1] | outcome [2] | outcome [3] | outcome [4] | outcome [5]

COc1ccc(-c2csc(NC(=S)NC(=O)c3cccs3)n2)cc1Br
inactive: outcome [1] | outcome [2] | outcome [3] | outcome [4] | outcome [5]

C=CCn1c(=S)[nH]c2cc(-c3ccccc3)sc2c1=O
inactive: outcome [1] | outcome [2] | outcome [3] | outcome [4] | outcome [5]

CN(C)CCNc1nc2sc3c(c2c(=O)n1CCc1ccccc1)CCCCC3
inactive: outcome [1] | outcome [3] | outcome [4] | outcome [5]
active: potentiation [2] 19%

S=c1[nH]nc(-c2ccco2)n1/N=C/c1cccc(Cl)c1Cl
inactive: outcome [1] | outcome [3] | outcome [4] | outcome [5]
active: potentiation [2] 23.5%

COc1cccc(-c2nc(=S)c3c(o2)CCCC3)c1
inactive: outcome [1] | outcome [2] | outcome [3] | outcome [4] | outcome [5]

Cc1ccccc1C(OCCN(C)C)C1CCCCC1 (stereo not given)
inactive: outcome [1] | outcome [2] | outcome [3] | outcome [4] | outcome [5]

CC(C)Oc1cccc(C(=O)NC(=S)N2CCN(c3ccc(C(F)(F)F)cc3[N+](=O)[O-])CC2)c1
inactive: outcome [1] | outcome [4] | outcome [5]
active: potentiation [2] 35.5% | potentiation [3] 144%

COc1ccc(-c2nnc(NC(=O)c3ccc(S(=O)(=O)N4CCCc5ccccc54)cc3)o2)cc1
inactive: outcome [1] | outcome [2] | outcome [3] | outcome [4] | outcome [5]

O=c1c2cc(F)ccc2[nH]c(=S)n1Cc1ccc(F)cc1
inactive: outcome [1] | outcome [2] | outcome [3] | outcome [4] | outcome [5]

CC(=O)Nc1ccc(S(=O)(=O)Nc2nc3ccccc3nc2Nc2ccccc2)cc1
inactive: outcome [1] | outcome [2] | outcome [3] | outcome [4] | outcome [5]

COc1nccnc1NS(=O)(=O)c1ccc(NC(=S)NC(=O)c2ccccc2F)cc1
inactive: outcome [1] | outcome [2] | outcome [3] | outcome [4] | outcome [5]

COc1ccc(-c2csc(N(CCCN(C)C)C(=O)c3ccccc3C)n2)cc1
inactive: outcome [1] | outcome [2] | outcome [3] | outcome [4] | outcome [5]

Cc1cc(/C=N/n2cnnc2)c(C)n1-c1ccc(Cl)cc1Cl
active: current potentiation [4] 28.9%
inactive: outcome [1] | outcome [2] | outcome [3] | outcome [5]

COc1ccc(OCCCC(=O)NNC(=O)CCN2CCN(c3ccccc3)CC2)cc1
active: potentiation [2] 19% | potentiation [3] 142%
inactive: outcome [1] | outcome [4] | outcome [5]

Cc1cc(C)cc(-n2c(C)cc(/C=C3\C(=N)N4N=C(CC(C)C)SC4=NC3=O)c2C)c1
inactive: outcome [1] | outcome [3] | outcome [4] | outcome [5]
active: potentiation [2] 21.5%

O=C(NC(=S)Nc1nc(-c2ccccc2)cs1)c1cccs1
inactive: outcome [1] | outcome [3] | outcome [4] | outcome [5]
active: potentiation [2] 38%

CCOC(=O)c1c(N)sc(N)c1C(=O)OCC
active: potentiation [3] 170%
inactive: outcome [1] | outcome [2] | outcome [4] | outcome [5]

COc1ccc(-c2csc(NC(=S)NC(=O)c3ccco3)n2)cc1Br
inactive: outcome [1] | outcome [3] | outcome [4] | outcome [5]
active: potentiation [2] 25%

Cc1cccc(N2CCN(C(=O)Cn3sc4nc(C)cc(C)c4c3=O)CC2C)c1 (stereo not given)
inactive: outcome [1] | outcome [2] | outcome [3] | outcome [4] | outcome [5]

O=C(NC(=S)Nc1ccc2c(c1)OCCO2)c1cccc2ccccc12
inactive: outcome [1] | outcome [2] | outcome [3] | outcome [4] | outcome [5]

Cc1ccc(NC2=C(Cl)C(=O)OC2OC(=O)c2ccc(C)cc2)cc1 (stereo not given)
inactive: outcome [1] | outcome [2] | outcome [3] | outcome [4] | outcome [5]

Cc1ccc(Nc2ccc([N+](=O)[O-])cn2)cc1Cl
active: potentiation [3] 144%
inactive: outcome [1] | outcome [2] | outcome [4] | outcome [5]

Oc1c(Cl)cc(Cl)cc1/C=N/NC(=S)NC1CC2C=CC1C2 (stereo not given)
inactive: outcome [1] | outcome [2] | outcome [3] | outcome [4] | outcome [5]

CC1CN(C(=S)NC(=O)c2ccco2)CC(C)O1 (stereo not given)
inactive: outcome [1] | outcome [2] | outcome [3] | outcome [4] | outcome [5]

O=C(CN(CC1CCCO1)C(=O)CNS(=O)(=O)c1ccc(Cl)cc1)NC1CCCC1 (stereo not given)
inactive: outcome [1] | outcome [2] | outcome [3] | outcome [4] | outcome [5]

O=C(N1CCCCC1)N1CCN(C(=O)N2CCCCC2)CC1
active: potentiation [2] 19%
inactive: outcome [1] | outcome [3] | outcome [4] | outcome [5]

Cc1ccc(CCNC(=O)C2CC(c3cccc(F)c3)=NO2)cc1 (stereo not given)
inactive: outcome [1] | outcome [2] | outcome [3] | outcome [4] | outcome [5]

O=c1cc(-c2ccccc2)nc2cc(-c3ccco3)[nH]n12
inactive: outcome [1] | outcome [2] | outcome [3] | outcome [4] | outcome [5]

CN(C)c1cccc(C(=O)N2CCCC(C(=O)c3cc(F)ccc3F)C2)c1 (stereo not given)
inactive: outcome [1] | outcome [2] | outcome [3] | outcome [4] | outcome [5]

CN1C(=O)c2ccc(NC(=O)c3c(F)c(F)c(F)c(F)c3F)cc2C1=O
active: potentiation [2] 25.5%
inactive: outcome [1] | outcome [3] | outcome [4] | outcome [5]

CCOC(=O)C(C(=O)OCC)C(C(=O)OCC)N1CCOCC1 (stereo not given)
active: potentiation [3] 171%
inactive: outcome [1] | outcome [2] | outcome [4] | outcome [5]

COc1ccc(-c2nn(-c3ccccc3)cc2C(=O)NC(=S)NNC(=O)c2ccncc2)cc1
inactive: outcome [1] | outcome [3] | outcome [4] | outcome [5]
active: potentiation [2] 17.5%

Cc1ccc(C)c(N/C(N)=N/c2nc(C)cc(C)n2)c1
inactive: outcome [1] | outcome [2] | outcome [3] | outcome [4] | outcome [5]

COc1ccc(C2CC(c3c(-c4ccccc4)c4cc(Cl)ccc4[nH]c3=O)=NN2S(C)(=O)=O)cc1OC (stereo not given)
inactive: outcome [1] | outcome [2] | outcome [3] | outcome [4] | outcome [5]

CC(C)CCn1c(SCC(=O)NC2CC2)nc2cc(Cl)ccc2c1=O
inactive: outcome [1] | outcome [2] | outcome [3] | outcome [4] | outcome [5]
